In ChEMBL document CHEMBL4610084, “Antibacterial and ATP Synthesis Modulating Compounds from Salvia tingitana” (2020):
Converted amounts (≈) assume the structure as drawn.

Columns and labels:
[1] = system: Staphylococcus lugdunensis; experiment: Antibacterial activity against Staphylococcus lugdunensis MB96 after 24 hrs by microdilution assay; type: functional; conditions: MB96, 24 h
Procedure, shortened: (§1)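 Broth microdilution MIC against clinical or seawater-isolated strains (identified by standard procedures and MALDI-TOF), with compound solutions and testing as in earlier work. MIC reported in μg/mL and μM.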

Enterococcus gallinarum = experiment: Antibacterial activity against Vancomycin resistant Enterococcus gallinarum MB111 after 24 hrs by microdilution assay; type: functional; conditions: MB111, 24 h
Procedure, shortened: (§2)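 Broth microdilution MIC, run as in an earlier cited report. Strains are clinical isolates identified by standard methods and MALDI-TOF; E. faecalis MB19 and MB51 are Ligurian seawater isolates. Highest concentration tested was 128 μg/mL. MICs are given in μg/mL and μM, with oxacillin and vancomycin as reference antibiotics.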

Enterococcus durans = experiment: Antibacterial activity against Enterococcus durans MB113 after 24 hrs by microdilution assay; type: functional; conditions: MB113, 24 h; procedure, shortened: as §1
Enterococcus faecalis [2] = experiment: Bacteriostatic activity against Enterococcus faecalis MB1 assessed as ratio of reduction in bacterial growth at 4 times MIC by time kill assay; type: functional
Procedure, shortened: (§3)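 Time-kill curves: viable cell counts of susceptible strains recorded with or without compound at 4 × MIC.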

Enterococcus faecalis [3] = experiment: Antibacterial activity against Vancomycin resistant Enterococcus faecalis MB51 after 24 hrs by microdilution assay; type: functional; conditions: MB51, 24 h; procedure, shortened: as §2
Enterococcus faecalis [4] = experiment: Antibacterial activity against Vancomycin resistant Enterococcus faecalis MB19 after 24 hrs by microdilution assay; type: functional; conditions: MB19, 24 h; procedure, shortened: as §2
[5] = system: Enterococcus casseliflavus; experiment: Antibacterial activity against Vancomycin resistant Enterococcus casseliflavus MB159 after 24 hrs by microdilution assay; type: functional; conditions: MB159, 24 h; procedure, shortened: as §2
Enterococcus faecium [6] = experiment: Antibacterial activity against Enterococcus faecium MB152 after 24 hrs by microdilution assay; type: functional; conditions: MB152, 24 h; procedure, shortened: as §1
Staphylococcus capitis = experiment: Antibacterial activity against Methicillin-resistant Staphylococcus capitis MB71 after 24 hrs by microdilution assay; type: functional; conditions: MB71, 24 h; procedure, shortened: as §2
[7] = system: Staphylococcus saprophyticus; experiment: Antibacterial activity against Staphylococcus saprophyticus MB41 after 24 hrs by microdilution assay; type: functional; conditions: MB41, 24 h; procedure, shortened: as §1
Enterococcus avium = experiment: Antibacterial activity against Enterococcus avium MB119 after 24 hrs by microdilution assay; type: functional; conditions: MB119, 24 h; procedure, shortened: as §1
[8] = system: Staphylococcus haemolyticus; experiment: Antibacterial activity against Methicillin-resistant Staphylococcus haemolyticus MB115 after 24 hrs by microdilution assay; type: functional; conditions: MB115, 24 h; procedure, shortened: as §2
Staphylococcus aureus [9] = experiment: Antibacterial activity against Methicillin-resistant Staphylococcus aureus MB18 after 24 hrs by microdilution assay; type: functional; conditions: MB18, 24 h; procedure, shortened: as §2
Enterococcus faecalis [10] = experiment: Antibacterial activity against Vancomycin resistant Enterococcus faecalis MB1 after 24 hrs by microdilution assay; type: functional; conditions: MB1, 24 h; procedure, shortened: as §2
Staphylococcus aureus [11] = experiment: Antibacterial activity against Methicillin-resistant Staphylococcus aureus MB188 after 24 hrs by microdilution assay; type: functional; conditions: MB188, 24 h; procedure, shortened: as §2
[12] = system: Staphylococcus epidermidis; experiment: Antibacterial activity against Methicillin-resistant Staphylococcus epidermidis MB165 after 24 hrs by microdilution assay; type: functional; conditions: MB165, 24 h; procedure, shortened: as §2
Staphylococcus warneri = experiment: Antibacterial activity against Methicillin-resistant Staphylococcus warneri MB74 after 24 hrs by microdilution assay; type: functional; conditions: MB74, 24 h; procedure, shortened: as §2
Enterococcus faecium [13] = experiment: Antibacterial activity against Enterococcus faecium MB3 after 24 hrs by microdilution assay; type: functional; conditions: MB3, 24 h; procedure, shortened: as §1
Enterococcus faecium [14] = experiment: Bacteriostatic activity against Enterococcus faecium MB152 assessed as ratio of reduction in bacterial growth by measuring order of magnitude at 4 times MIC by time kill assay; type: functional; procedure, shortened: as §3
Enterococcus faecium [15] = experiment: Antibacterial activity against Enterococcus faecium MB2 after 24 hrs by microdilution assay; type: functional; conditions: MB2, 24 h; procedure, shortened: as §1
Enterococcus faecalis [16] = experiment: Antibacterial activity against Enterococcus faecalis MB76 after 24 hrs by microdilution assay; type: functional; conditions: MB76, 24 h; procedure, shortened: as §2
Staphylococcus simulans = experiment: Antibacterial activity against Staphylococcus simulans MB94 after 24 hrs by microdilution assay; type: functional; conditions: MB94, 24 h; procedure, shortened: as §1
Staphylococcus hominis = experiment: Antibacterial activity against Methicillin-resistant Staphylococcus hominis MB124 after 24 hrs by microdilution assay; type: functional; conditions: MB124, 24 h; procedure, shortened: as §2
[17] = system: Staphylococcus epidermidis; experiment: Antibacterial activity against Methicillin-resistant Staphylococcus epidermidis MB169 after 24 hrs by microdilution assay; type: functional; conditions: MB169, 24 h; procedure, shortened: as §2
Bos taurus = species on record: Bos taurus; experiment: Modulation of ATP synthase in bovine rod outer segments assessed as inhibition of ATP production at 80 ug/ml in presence of Ap5A adenylate kinase inhibitor by luciferin/luciferase chemiluminescent method relative to control
Procedure, shortened: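 Bovine rod OS (5 μg) preincubated 5 min at 37 °C in Tris/HCl pH 7.4 with KCl, EGTA, MgCl2, 0.6 mM ouabain, 0.25 mM Ap5A, 5 mM KH2PO4, 20 mM succinate, 0.35 mM NADH and ampicillin. Synthesis started with 0.1 mM ADP and stopped with perchloric acid. ATP read by luciferin/luciferase luminescence. Samples at 80 μg/mL; 30 μM resveratrol as positive control. Triplicates, ANOVA/Bonferroni.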

Staphylococcus aureus [18] = experiment: Bacteriostatic activity against Methicillin-resistant Staphylococcus aureus MB18 assessed as ratio of reduction in bacterial growth at 4 times MIC by time kill assay; type: functional
[19] = system: Staphylococcus epidermidis; experiment: Bacteriostatic activity against Staphylococcus epidermidis MB165 assessed as ratio of reduction in bacterial growth at 4 times MIC by time kill assay; type: functional; procedure, shortened: as §3

CC1=CC(=O)O[C@@H]1C/C=C(\C)CC[C@@H]1[C@@]2(C)CCC[C@@]3(C)C(=O)O[C@@H](C[C@@]1(C)O)[C@H]23
MIC [1]: 308 µM (≈ 128 µg/mL) | MIC (Enterococcus gallinarum): 154 µM (≈ 64.1 µg/mL) | MIC (Enterococcus durans): > 128 µg/mL | Ratio (Enterococcus faecalis [2]): 1 - 2 | MIC (Enterococcus faecalis [3]): 154 µM (≈ 64.1 µg/mL) | MIC (Enterococcus faecalis [4]): 308 µM (≈ 128 µg/mL) | MIC [5]: 308 µM (≈ 128 µg/mL) | MIC (Enterococcus faecium [6]): 308 µM (≈ 128 µg/mL) | MIC (Staphylococcus capitis): 154 µM (≈ 64.1 µg/mL) | MIC [7]: > 128 µg/mL | MIC (Enterococcus avium): 154 µM (≈ 64.1 µg/mL) | MIC [8]: > 128 µg/mL | MIC (Staphylococcus aureus [9]): 308 µM (≈ 128 µg/mL) | MIC (Enterococcus faecalis [10]): 154 µM (≈ 64.1 µg/mL) | MIC (Staphylococcus aureus [11]): > 128 µg/mL | MIC [12]: 308 µM (≈ 128 µg/mL) | MIC (Staphylococcus warneri): 308 µM (≈ 128 µg/mL) | MIC (Enterococcus faecium [13]): 308 µM (≈ 128 µg/mL) | Ratio (Enterococcus faecium [14]): 1 - 2 | MIC (Enterococcus faecium [15]): > 128 µg/mL | MIC (Enterococcus faecalis [16]): 308 µM (≈ 128 µg/mL) | MIC (Staphylococcus simulans): > 128 µg/mL | MIC (Staphylococcus hominis): > 128 µg/mL | MIC [17]: > 128 µg/mL | inhibition (Bos taurus): 79%

C=C[C@@](C)(O)CC[C@@H]1[C@@]2(C)CCCC(C)(C)[C@@H]2CC[C@@]1(C)O
MIC [1]: 104 µM (≈ 32.1 µg/mL) | MIC (Enterococcus gallinarum): 207 µM (≈ 63.9 µg/mL) | MIC (Enterococcus durans): 104 µM | Ratio (Enterococcus faecalis [2]): 1 - 2 | MIC (Enterococcus faecalis [3]): 207 µM (≈ 63.9 µg/mL) | MIC (Enterococcus faecalis [4]): 104 µM (≈ 32.1 µg/mL) | MIC [5]: 207 µM (≈ 63.9 µg/mL) | Ratio (Staphylococcus aureus [18]): 1 - 2 | Ratio [19]: 1 - 2 | MIC (Enterococcus faecium [6]): 207 µM (≈ 63.9 µg/mL) | MIC (Staphylococcus capitis): 104 µM (≈ 32.1 µg/mL) | MIC [7]: 104 µM | MIC (Enterococcus avium): 207 µM (≈ 63.9 µg/mL) | MIC [8]: 207 µM | MIC (Staphylococcus aureus [9]): 104 µM (≈ 32.1 µg/mL) | MIC (Enterococcus faecalis [10]): 104 µM (≈ 32.1 µg/mL) | MIC (Staphylococcus aureus [11]): 104 µM | MIC [12]: 207 µM (≈ 63.9 µg/mL) | MIC (Staphylococcus warneri): 104 µM (≈ 32.1 µg/mL) | MIC (Enterococcus faecium [13]): 104 µM (≈ 32.1 µg/mL) | Ratio (Enterococcus faecium [14]): 1 - 2 | MIC (Enterococcus faecium [15]): 104 µM | MIC (Enterococcus faecalis [16]): 207 µM (≈ 63.9 µg/mL) | MIC (Staphylococcus simulans): 207 µM | MIC (Staphylococcus hominis): 104 µM | MIC [17]: 207 µM | inhibition (Bos taurus): 70%
